This passage reports Diuretic effects, Max fall and Duration results from ChEMBL document CHEMBL1121906, “2-(Aminomethyl)phenols, a new class of saluretic agents. 2. Synthesis and pharmacological properties of the 5-aza isostere of 2-(aminomethyl)-4-(1,1-dimethylethyl)-6-iodophenol” (1981).

“And” between values parts separate entries of the source, which are not always exact repeats. Equal values may be shown once.

Assay [1] deals with Rattus norvegicus. The assay can be described thus: The saluretic (Na+) effect of compound was measured in rats after oral administration at 27 mg/kg dose; Na+ mequiv*100/cage. Format: functional.
In assay [2] the test system is Rattus norvegicus. Kind of assay: The saluretic (Na+)effect of compound was measured in rats after oral administration at 81 mg/kg dose. The assay is classed as functional.
The subject of assay [3] is Rattus norvegicus. The assay can be described thus: The saluretic(Cl-) effect of compound was measured in rats after oral administration at 27 mg/kg dose; Cl-mequiv*100/cage=14. Format: functional.
In assay [4] the test system is Rattus norvegicus. The assay can be described thus: The saluretic(Cl-) effect of compound was measured in rats after oral administration at 3 mg/kg dose. The assay is classed as functional.
Assay [5] deals with Rattus norvegicus. Kind of assay: The saluretic(Na+) effect of compound was measured in rats after oral administration at 27 mg/kg dose; Na+ mequiv*100/cage. The assay is classed as functional.
The test system of assay [6] is Rattus norvegicus. Kind of assay: The saluretic(Cl-) effect of compound was measured in rats after oral administration at 81 mg/kg dose. The assay is classed as functional.
Assay [7] deals with Rattus norvegicus. The assay can be described thus: The saluretic(K+) effect of compound was measured in rats after oral administration at 27 mg/kg dose; K+mequiv*100/cage=14. Format: functional.
In assay [8] the test system is Rattus norvegicus. Kind of assay: The saluretic(K+) effect of compound was measured in rats after oral administration at 3 mg/kg dose. The assay is classed as functional.
The subject of assay [9] is Rattus norvegicus. Kind of assay: The saluretic(K+) effect of compound was measured in rats after oral administration at 81 mg/kg dose. The assay is classed as functional.
Assay [10] concerns Rattus norvegicus. Kind of assay: Mean arterial pressure was measured in hypertensive rat at dose of 20 mg/kg, po. The assay is classed as functional, Artery. The procedure, abridged: (§1)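 Spontaneously hypertensive rats received the compound orally. The read-out was the maximum fall in mean arterial pressure (mmHg ± SE) and the duration of effect in hours. The number of rats varied by treatment, and the protocol follows an earlier report.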

Assay [11] is filed under the species Rattus norvegicus. The assay can be described thus: Duration of effect was measured in hypertensive rat. The assay is classed as functional. A digest of the protocol: as §1
Assay [12] deals with Rattus norvegicus. Kind of assay: Saluretic(Na+) effect of compound was measured in rats after oral administration at 3 mg/kg dose; Na+ mequiv*100/cage. The assay is classed as functional.
Assay [13] concerns Canis familiaris. Kind of assay: The saluretic(K+) effect of compound was measured in dogs after iv administration at 5 mg/kg dose; K+mequiv/min=20.
Assay [14] has as its system Canis familiaris. Kind of assay: The saluretic(Cl-) effect of compound was measured in dogs after iv administration at 5 mg/kg dose; Cl-mequiv/min=303.
In assay [15] the test system is Canis familiaris. The assay can be described thus: The saluretic(Na+) effect of compound was measured in dogs after iv administration at 5 mg/kg dose; Na+ mequiv/min=279.
Assay [16] deals with Canis familiaris. Kind of assay: The saluretic(Cl-) effect of compound was measured in dogs after iv administration at 3 mg/kg dose; Cl-mequiv/min=303. The assay is classed as functional, Canis lupus familiaris.
Assay [17] concerns Canis familiaris. Kind of assay: The saluretic(K+) effect of compound was measured in dogs after iv administration at 3 mg/kg dose; K+mequiv/min=20. Format: functional, Canis lupus familiaris.
For assay [18], the system named is Canis familiaris. The assay can be described thus: The saluretic(Na+) effect of compound was measured in dogs after iv administration at 3 mg/kg dose; Na+ mequiv/min=279. Format: functional, Canis lupus familiaris.
Assay [19] concerns Rattus norvegicus. Kind of assay: Saluretic(Na+) effect of compound was measured in rats after oral administration at 3 mg/kg dose; Na+ mequiv x 100/cage. Format: functional.
Assay [20] deals with Rattus norvegicus. Kind of assay: The saluretic (Na+) effect of compound was measured in rats after oral administration at 81 mg/kg dose; Na+ mequiv*100/cage. The assay is classed as functional.
Assay [21] has as its system Rattus norvegicus. Kind of assay: The saluretic (Na+) effect of compound was measured in rats after oral administration at 9 mg/kg dose; Na+ mequiv*100/cage. Format: functional.
Assay [22] deals with Rattus norvegicus. The assay can be described thus: The saluretic(K+) effect of compound was measured in rats after oral administration at 81 mg/kg dose; K+mequiv*100/cage=14. Format: functional.
The test system of assay [23] is Rattus norvegicus. Kind of assay: The saluretic(K+) effect of compound was measured in rats after oral administration at 9 mg/kg dose; K+mequiv*100/cage=14. The assay is classed as functional.
Assay [24] deals with Rattus norvegicus. Kind of assay: The saluretic(Cl-) effect of compound was measured in rats after oral administration at 3 mg/kg dose; Cl- mequiv x 100/cage =14. Format: functional.
Assay [25] deals with Rattus norvegicus. Kind of assay: The saluretic(Cl-) effect of compound was measured in rats after oral administration at 81 mg/kg dose; Cl-mequiv*100/cage=14. The assay is classed as functional.
For assay [26], the system named is Rattus norvegicus. Kind of assay: The saluretic(Cl-) effect of compound was measured in rats after oral administration at 9 mg/kg dose; Cl-mequiv*100/cage=14. Format: functional.
In assay [27] the test system is Rattus norvegicus. The assay can be described thus: The saluretic(K+) effect of compound was measured in rats after oral administration at 3 mg/kg dose; K+ mequiv x 100/cage=14. Format: functional.
Assay [28] deals with Rattus norvegicus. The assay can be described thus: Mean arterial pressure was measured in hypertensive rat at dose of 20 mg/kg, ip. The settings on record: route intraperitoneal.
Assay [29] relates to Rattus norvegicus. The assay can be described thus: The saluretic(Cl-) effect of compound was measured in rats after oral administration at 3 mg/kg dose; Cl-mequiv*100/cage=14. The assay is classed as functional.
Assay [30] relates to Rattus norvegicus. The assay can be described thus: The saluretic(K+) effect of compound was measured in rats after oral administration at 3 mg/kg dose; K+mequiv*100/cage=14. Format: functional.
For assay [31], the system named is Canis familiaris. Kind of assay: The saluretic(K+) effect of compound was measured in dogs after iv administration at 2 mg/kg dose; K+mequiv/min=20. The assay is classed as functional, Canis lupus familiaris.
Assay [32] concerns Canis familiaris. The assay can be described thus: The saluretic(Na+) effect of compound was measured in dogs after iv administration at 2 mg/kg dose; Na+ mequiv/min=279. The assay is classed as functional, Canis lupus familiaris.
The subject of assay [33] is Canis familiaris. The assay can be described thus: The saluretic(Cl-) effect of compound was measured in dogs after iv administration; Cl-mequiv/min=303.
Assay [34] is filed under the species Rattus norvegicus. The assay can be described thus: Duration of effect was measured in hypertensive rat. The assay is classed as functional. A digest of the protocol: as §1

Turning to `CC(C)(C)c1cc(CN)c(O)c(I)n1`, the Diuretic effects with Rattus norvegicus [1] was 276; in the assay with Rattus norvegicus [2], 330; in the assay on Rattus norvegicus [3] (27 mg/kg), 351 and 444; in the assay with Rattus norvegicus [4] it was 279; with Rattus norvegicus [5], 276; in the assay with Rattus norvegicus [6], 528. Besides, the Diuretic effects was 63 and 83 with Rattus norvegicus [7] (27 mg/kg); 51 in the assay on Rattus norvegicus [8]; 108 in the assay on Rattus norvegicus [9]; 178 with Rattus norvegicus [12]; 48 with Canis familiaris [13]; 729 in the assay with Canis familiaris [14]. In addition, in the assay with Canis familiaris [15], the Diuretic effects is recorded as 611. Moreover, the Max fall in the assay with Rattus norvegicus [10] (dose 20 mg/kg) stood at 13 mmHg. In the assay filed under Rattus norvegicus [11], this molecule came in with a Duration of more than 24 h.

In the case of `CC(C)(C)c1cc(CN)c(O)cn1`, the Diuretic effects worked out at 303 in the assay with Canis familiaris [16]; 20 in the assay with Canis familiaris [17]; 279 with Canis familiaris [18]; 14 with Rattus norvegicus [19]; 22 with Rattus norvegicus [1]; 63 in the assay with Rattus norvegicus [20]. For the same molecule, the Diuretic effects in the assay on Rattus norvegicus [21] was 8; in the assay with Rattus norvegicus [3], 37; in the assay on Rattus norvegicus [22], 23; in the assay on Rattus norvegicus [23], 7; in the assay with Rattus norvegicus [24] it was 14; in the assay with Rattus norvegicus [25] it was 98. Moreover, the Diuretic effects with Rattus norvegicus [26] turned out to be 11; in the assay on Rattus norvegicus [7], 15; in the assay on Rattus norvegicus [27], 14. In the assay with Rattus norvegicus [28], this molecule gave a Max fall of 12 mmHg.

For the molecule `CC(C)(C)c1cc(I)c(O)c(CN)c1`, the Diuretic effects is 822 with Canis familiaris [16]; 66 in the assay with Canis familiaris [17]; 716 in the assay on Canis familiaris [18]; 319 in the assay on Rattus norvegicus [1]; 351 in the assay with Rattus norvegicus [20]; 270 in the assay with Rattus norvegicus [21]. Further, the Diuretic effects was 435 in the assay on Rattus norvegicus [3]; 99 in the assay on Rattus norvegicus [22]; 77 in the assay on Rattus norvegicus [23]; 211 in the assay on Rattus norvegicus [29]; 489 with Rattus norvegicus [25]; 364 with Rattus norvegicus [26]. Further, the Diuretic effects in the assay on Rattus norvegicus [7] amounted to 88; in the assay on Rattus norvegicus [30], 51; in the assay on Rattus norvegicus [12], 146. In addition, the Max fall in the assay on Rattus norvegicus [10] (dose 0.312 mg/kg, in the assay text read “0.312 mg/kg” for “20 mg/kg”) worked out at 26 mmHg.

In the case of `NS(=O)(=O)c1cc(C(=O)O)c(NCc2ccco2)cc1Cl` [FUROSEMIDE], the Diuretic effects with Canis familiaris [31] is 141; with Canis familiaris [32], 960; in the assay on Rattus norvegicus [1] it was 125; in the assay with Rattus norvegicus [20] it was 244; in the assay with Rattus norvegicus [21] it was 7; in the assay on Rattus norvegicus [3] (27 mg/kg) it was 213 and 370. In addition, the Diuretic effects is reported as 77 in the assay with Rattus norvegicus [22]; 14 in the assay on Rattus norvegicus [23]; 22 with Rattus norvegicus [26]; 55 in the assay with Rattus norvegicus [7]; 1081 with Canis familiaris [33]. Further, the Max fall in the assay on Rattus norvegicus [10] (dose 30 mg/kg, in the assay text read “30 mg/kg” for “20 mg/kg”) stood at 12 mmHg.

With `NS(=O)(=O)c1cc2c(cc1Cl)NCNS2(=O)=O` [HYDROCHLOROTHIAZIDE], the Diuretic effects in the assay on Canis familiaris [16] is 156; with Canis familiaris [17] it was 33; in the assay with Canis familiaris [18] it was 166; in the assay with Rattus norvegicus [3] it was 156; with Rattus norvegicus [22] it was 37; in the assay with Rattus norvegicus [29], 154. Further, the Diuretic effects was 143 in the assay on Rattus norvegicus [25], 34 in the assay with Rattus norvegicus [7] and 34 in the assay with Rattus norvegicus [30]. Further, the Max fall in the assay on Rattus norvegicus [10] (dose 20 mg/kg) is 25 mmHg. The Duration in the assay filed under Rattus norvegicus [34] is <8 h and 12 h.
